According to ChEMBL document CHEMBL1123877, “Metabolic synthesis of arylacetic acid antiinflammatory drugs from arylhexenoic acids. 2. Indomethacin” (1987):

Tests used:
Mus musculus [1] = assay: Inhibition of phenylbenzoquinone writhing in mice was tested at the dose of 30 mg/kg for 1 hr; type: functional
Procedure, shortened: (§1)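 Male CD-1 mice, 18-22 g, groups of 10, fasted overnight. Oral dose in 1% methylcellulose (0.1 mL/10 g) at set times before phenylbenzoquinone, 2.0 mg/kg ip. Writhes counted 5-15 min after PBQ. % inhibition = 100 − (drug mean/vehicle mean × 100).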

Mus musculus [2] = assay: Inhibition of phenylbenzoquinone writhing in mice was tested at the dose of 30 mg/kg for 2 hr; type: functional; procedure, shortened: as §1
Mus musculus [3] = assay: Inhibition of phenylbenzoquinone writhing in mice was tested at the dose of 30 mg/kg for 4 hr; type: functional; procedure, shortened: as §1
Rattus norvegicus [4] = assay: Analgesic activity was measured in rat yeast induced hyperalgesia assay at a dose of 30 mg/kg for 1 hr.; type: functional
Procedure, shortened: (§2)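 Female Sprague-Dawley rats, 50-60 g, groups of 10, fasted overnight. Brewer's yeast (5% in 0.1 mL) injected subplantar. Compound given orally in 1% methylcellulose, 0.1 mL/10 g. Each group tested once, always 3 h after yeast. An animal counts as analgesic if vocalization needs ≥25 mmHg on the inflamed paw. Result is percent of animals analgesic.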

Rattus norvegicus [5] = assay: Analgesic activity was measured in rat yeast induced hyperalgesia assay at a dose of 30 mg/kg for 4 hr.; type: functional; procedure, shortened: as §2
Rattus norvegicus [6] = assay: Analgesic activity was measured in rat yeast induced hyperalgesia assay at a dose of 30 mg/kg for 8 hr.; type: functional; procedure, shortened: as §2
Rattus norvegicus [7] = assay: Plasma drug level was measured in rat yeast induced hyperalgesia assay in presence of drug 6 or 7 at a dose of 30 mg/kg for 4 hr.; type: functional
Procedure, shortened: (§3)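 Rats are bled after the yeast hyperalgesia test. 50 μL plasma is mixed with an equal volume of 0.1 N HCl and injected directly on a C-18 reverse-phase HPLC column. Eluent is methanol/0.01 M phosphate pH 4 (65:35), 1.5 mL/min, with UV detection at 254 nm. Parent compound and indomethacin are quantified against standard calibration. Mean ± SEM, n=10.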

Rattus norvegicus [8] = assay: Plasma drug level was measured in rat yeast induced hyperalgesia assay in presence of drug 6 or 7 at a dose of 30 mg/kg for 1 hr.; type: functional; procedure, shortened: as §3
Rattus norvegicus [9] = assay: Plasma drug level was measured in rat yeast induced hyperalgesia assay in presence of drug 6 or 7 at a dose of 30 mg/kg for 8 hr.; type: functional; procedure, shortened: as §3
Rattus norvegicus [10] = assay: Plasma drug level was measured in rat yeast induced hyperalgesia assay in presence of indomethacin at a dose of 30 mg/kg for 1 hr.; type: functional; procedure, shortened: as §3
Rattus norvegicus [11] = assay: Plasma drug level was measured in rat yeast induced hyperalgesia assay in presence of indomethacin at a dose of 30 mg/kg for 4 hr.; type: functional; procedure, shortened: as §3
Rattus norvegicus [12] = assay: Plasma drug level was measured in rat yeast induced hyperalgesia assay in presence of indomethacin at a dose of 30 mg/kg for 8 hr.; type: functional; procedure, shortened: as §3
Rattus norvegicus [13] = assay: (§4) Vocalization threshold value was measured in rat yeast induced hyperalgesia assay at a dose of 30 mg/kg for 8 hr.; type: functional
Procedure, shortened: (§5)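 Female Sprague-Dawley rats, 50-60 g, groups of 10, fasted overnight. Brewer's yeast (5% in 0.1 mL) injected subplantar, then oral dosing in 1% methylcellulose. An air-driven piston (2 mm) presses the plantar surface of the normal and yeast-injected paws. The pressure that causes vocalization is read on a manometer in mmHg, tested 3 h after yeast. Normal vs inflamed paw compared by paired t test. Mean ± SEM.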

Rattus norvegicus [14] = assay: Vocalization threshold value was measured in rat yeast induced hyperalgesia assay at a dose of 30 mg/kg for 1 hr.; type: functional; procedure, shortened: as §5
Rattus norvegicus [15] = assay: Vocalization threshold value was measured in rat yeast induced hyperalgesia assay at a dose of 30 mg/kg for 4 hr.; type: functional; procedure, shortened: as §5
Rattus norvegicus [16] = assay: as §4; type: functional; remark: listed apart in the source
Rattus norvegicus [17] = assay: Vocalization threshold value was measured in rat yeast induced hyperalgesia assay at a dose of 10 mg/kg for 1 hr.; type: functional; procedure, shortened: as §5
Mus musculus [18] = assay: Inhibition of phenylbenzoquinone writhing in mice was tested at the dose of 30 mg/kg for 6 hr; type: functional; procedure, shortened: as §1
Rattus norvegicus [19] = assay: Analgesic activity was measured in rat yeast induced hyperalgesia assay at a dose of 10 mg/kg for 6 hr.; type: functional; procedure, shortened: as §2
Rattus norvegicus [20] = assay: Analgesic activity was measured in rat yeast induced hyperalgesia assay at a dose of 10 mg/kg for 8 hr.; type: functional; procedure, shortened: as §2
Rattus norvegicus [21] = assay: Analgesic activity was measured in rat yeast induced hyperalgesia assay at a dose of 30 mg/kg for 12 hr.; type: functional; procedure, shortened: as §2
Rattus norvegicus [22] = assay: Analgesic activity was measured in rat yeast induced hyperalgesia assay at a dose of 30 mg/kg for 24 hr.; type: functional; procedure, shortened: as §2
Rattus norvegicus [23] = assay: Plasma drug level was measured in rat yeast induced hyperalgesia assay in presence of drug 6 or 7 at a dose of 30 mg/kg for 12 hr; type: functional; procedure, shortened: as §3
Rattus norvegicus [24] = assay: Plasma drug level was measured in rat yeast induced hyperalgesia assay in presence of indomethacin at a dose of 30 mg/kg for 12 hr.; type: functional; procedure, shortened: as §3
Rattus norvegicus [25] = assay: Plasma drug level was measured in rat yeast induced hyperalgesia assay in presence of indomethacin at a dose of 30 mg/kg for 24 hr.; type: functional; procedure, shortened: as §3
Rattus norvegicus [26] = assay: (§6) Vocalization threshold value was measured in rat yeast induced hyperalgesia assay at a dose of 30 mg/kg for 24 hr.; type: functional
Rattus norvegicus [27] = assay: Vocalization threshold value was measured in rat yeast induced hyperalgesia assay at a dose of 10 mg/kg for 6 hr.; type: functional; procedure, shortened: as §5
Rattus norvegicus [28] = assay: (§7) Vocalization threshold value was measured in rat yeast induced hyperalgesia assay at a dose of 10 mg/kg for 8 hr.; type: functional
Rattus norvegicus [29] = assay: Vocalization threshold value was measured in rat yeast induced hyperalgesia assay at a dose of 30 mg/kg for 12 hr.; type: functional; procedure, shortened: as §5
Rattus norvegicus [30] = assay: as §6; type: functional; procedure, shortened: as §5; remark: listed apart in the source
Rattus norvegicus [31] = assay: Analgesic activity was measured in rat yeast induced hyperalgesia assay at a dose of 10 mg/kg for 1 hr.; type: functional; procedure, shortened: as §2
Rattus norvegicus [32] = assay: as §7; type: functional; procedure, shortened: as §5; remark: listed apart in the source
Mus musculus [33] = assay: Inhibition of phenylbenzoquinone writhing in mice was tested at the dose of 3 mg/kg for 1 hr; type: functional; procedure, shortened: as §1
Mus musculus [34] = assay: Inhibition of phenylbenzoquinone writhing in mice was tested at the dose of 3 mg/kg for 2 hr; type: functional; procedure, shortened: as §1
Mus musculus [35] = assay: Inhibition of phenylbenzoquinone writhing in mice was tested at the dose of 3 mg/kg for 4 hr; type: functional; procedure, shortened: as §1
Mus musculus [36] = assay: Compound was tested for […] activity in mice after perorally administered at 1 hr; type: functional; settings: po
Rattus norvegicus [37] = assay: Analgesic activity was measured in rat yeast induced hyperalgesia assay at a dose of 10 mg/kg for 12 hr.; type: functional; procedure, shortened: as §2
Rattus norvegicus [38] = assay: Analgesic activity was measured in rat yeast induced hyperalgesia assay at a dose of 10 mg/kg for 24 hr.; type: functional; procedure, shortened: as §2
Rattus norvegicus [39] = assay: Analgesic activity was measured in rat yeast induced hyperalgesia assay at a dose of 10 mg/kg for 4 hr.; type: functional; procedure, shortened: as §2
Rattus norvegicus [40] = assay: Plasma drug level was measured in rat yeast induced hyperalgesia assay in presence of indomethacin at a dose of 10 mg/kg for 12 hr.; type: functional; procedure, shortened: as §3
Rattus norvegicus [41] = assay: Plasma drug level was measured in rat yeast induced hyperalgesia assay in presence of indomethacin at a dose of 10 mg/kg for 1 hr.; type: functional; procedure, shortened: as §3
Rattus norvegicus [42] = assay: Plasma drug level was measured in rat yeast induced hyperalgesia assay in presence of indomethacin at a dose of 10 mg/kg for 24 hr.; type: functional; procedure, shortened: as §3
Rattus norvegicus [43] = assay: Plasma drug level was measured in rat yeast induced hyperalgesia assay in presence of indomethacin at a dose of 10 mg/kg for 4 hr.; type: functional; procedure, shortened: as §3
Rattus norvegicus [44] = assay: Plasma drug level was measured in rat yeast induced hyperalgesia assay in presence of indomethacin at a dose of 10 mg/kg for 8 hr.; type: functional; procedure, shortened: as §3
Rattus norvegicus [45] = assay: (§8) Vocalization threshold value was measured in rat yeast induced hyperalgesia assay at a dose of 10 mg/kg for 4 hr.; type: functional
Rattus norvegicus [46] = assay: Vocalization threshold value was measured in rat yeast induced hyperalgesia assay at a dose of 10 mg/kg for 12 hr.; type: functional; procedure, shortened: as §5
Rattus norvegicus [47] = assay: Vocalization threshold value was measured in rat yeast induced hyperalgesia assay at a dose of 10 mg/kg for 24 hr.; type: functional; procedure, shortened: as §5
Rattus norvegicus [48] = assay: as §8; type: functional; procedure, shortened: as §5; remark: listed apart in the source
Rattus norvegicus [49] = assay: Compound was tested for hyperalgesia activity in rats after perorally administered at 1 hr; settings: po

## COc1ccc2c(c1)c(/C=C/CC(=O)O)c(C)n2C(=O)c1ccc(Cl)cc1
Mus musculus [1]
  Writhes: 34
  inhibition in vivo at 30 mg/kg: 19%
Mus musculus [2]
  Writhes: 28.6
  inhibition in vivo at 30 mg/kg: 32%
Mus musculus [3]
  Writhes: 23
  inhibition in vivo at 30 mg/kg: 46%
Rattus norvegicus [4]
  Analgesic: 10%
Rattus norvegicus [5]
  Analgesic: 30%
Rattus norvegicus [6]
  Analgesic: 30%
Rattus norvegicus [7]
  Drug level: 17 µg/mL
Rattus norvegicus [8]
  Drug level: 26 µg/mL
Rattus norvegicus [9]
  Drug level: 10 µg/mL
Rattus norvegicus [10]
  Drug level: <1 µg/mL
Rattus norvegicus [11]
  Drug level: <1 µg/mL
Rattus norvegicus [12]
  Drug level: <1 µg/mL
Rattus norvegicus [13]
  Inflamed: 21.6 mmHg
Rattus norvegicus [14]
  Inflamed: 14.2 mmHg
Rattus norvegicus [15]
  Inflamed: 20.2 mmHg
  Normal: 23.4 mmHg
Rattus norvegicus [16]
  Normal: 25.4 mmHg
Rattus norvegicus [17]
  Normal: 25.8 mmHg
Mus musculus [18]
  Writhes: 29.5
  inhibition in vivo at 30 mg/kg: 28%

## COc1ccc2c(c1)c(/C=C/CCCC(=O)O)c(C)n2C(=O)c1ccc(Cl)cc1
Mus musculus [1]
  Writhes: 16.4
  inhibition in vivo at 30 mg/kg: 20%
Mus musculus [2]
  Writhes: 15.3
  inhibition in vivo at 30 mg/kg: 26%
Mus musculus [3]
  Writhes: 7.2
  inhibition in vivo at 30 mg/kg: 65%
Rattus norvegicus [19]
  Analgesic: 40%
Rattus norvegicus [20]
  Analgesic: 40%
Rattus norvegicus [21]
  Analgesic: 60%
Rattus norvegicus [4]
  Analgesic: 60%
Rattus norvegicus [22]
  Analgesic: 0%
Rattus norvegicus [5]
  Analgesic: 60%
Rattus norvegicus [6]
  Analgesic: 100%
Rattus norvegicus [7]
  Drug level: 24.1 µg/mL
Rattus norvegicus [23]
  Drug level: 1.1 µg/mL
Rattus norvegicus [9]
  Drug level: 6.1 µg/mL
Rattus norvegicus [24]
  Drug level: 2.2 µg/mL
Rattus norvegicus [25]
  Drug level: 1.6 µg/mL
Rattus norvegicus [11]
  Drug level: 2.2 µg/mL
Rattus norvegicus [12]
  Drug level: 2.1 µg/mL
Rattus norvegicus [26]
  Inflamed: 13 mmHg
Rattus norvegicus [13]
  Inflamed: 27.6 mmHg
Rattus norvegicus [27]
  Inflamed: 21.6 mmHg
  Normal: 22 mmHg
Rattus norvegicus [28]
  Normal: 23.2 mmHg
Rattus norvegicus [29]
  Inflamed: 25 mmHg
  Normal: 25.2 mmHg
Rattus norvegicus [14]
  Inflamed: 25.4 mmHg
  Normal: 23 mmHg
Rattus norvegicus [30]
  Normal: 24.4 mmHg
Rattus norvegicus [15]
  Inflamed: 26 mmHg
  Normal: 24.8 mmHg
Rattus norvegicus [16]
  Normal: 25.6 mmHg
Rattus norvegicus [17]
  Inflamed: 16.8 mmHg
  Normal: 24 mmHg
Rattus norvegicus [31]
  Analgesic: 10%
Rattus norvegicus [32]
  Inflamed: 23.8 mmHg

## COc1ccc2c(c1)c(CC(=O)O)c(C)n2C(=O)c1ccc(Cl)cc1 [INDOMETHACIN]
Mus musculus [33]
  Writhes: 4.8
  inhibition in vivo at 3 mg/kg: 89%
Mus musculus [34]
  Writhes: 38.3
  inhibition in vivo at 3 mg/kg: 16%
Mus musculus [35]
  Writhes: 32.9
  inhibition in vivo at 3 mg/kg: 28%
Mus musculus [36]
  ED50: 3 mg/kg
Rattus norvegicus [37]
  Analgesic: 0%
Rattus norvegicus [38]
  Analgesic: 0%
Rattus norvegicus [39]
  Analgesic: 100%
Rattus norvegicus [20]
  Analgesic: 40%
Rattus norvegicus [40]
  Drug level: 9.8 µg/mL
Rattus norvegicus [41]
  Drug level: 21 µg/mL
Rattus norvegicus [42]
  Drug level: 3.3 µg/mL
Rattus norvegicus [43]
  Drug level: 38 µg/mL
Rattus norvegicus [44]
  Drug level: 21 µg/mL
Rattus norvegicus [45]
  Inflamed: 32 mmHg
Rattus norvegicus [28]
  Normal: 28.4 mmHg
Rattus norvegicus [46]
  Inflamed: 15.6 mmHg
  Normal: 24.4 mmHg
Rattus norvegicus [17]
  Inflamed: 30 mmHg
  Normal: 27.9 mmHg
Rattus norvegicus [47]
  Inflamed: 16 mmHg
  Normal: 22.4 mmHg
Rattus norvegicus [48]
  Normal: 26.8 mmHg
Rattus norvegicus [31]
  Analgesic: 70%
Rattus norvegicus [32]
  Inflamed: 28.4 mmHg
Rattus norvegicus [49]
  ED50: 5 mg/kg
